Data on five compounds can be found in ChEMBL document CHEMBL3994569, “Synthesis, anti-varicella-zoster virus and anti-cytomegalovirus activity of quinazoline-2,4-diones containing isoxazolidine and phosphonate substructures” (Eur J Med Chem, 2017).

A word on the EC50: it is the concentration needed to bring the measured effect to its halfway point. The IC50 is the concentration at which inhibition is half-maximal. As a reminder, the CC50 is the concentration at which the toxic effect on the cells reaches its halfway point.

Series [1] can be described thus: (§1) Cytotoxicity against HEL cells infected with Cytomegalovirus assessed as alteration in cell morphology by microscopic method. The format is cell-based. The conditions noted are these: human, HEL cells infected with Cytomegalovirus. Put shortly:
(§2)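 In the HEL cultures used for the antiviral assays, cell morphology was examined microscopically across varying compound concentrations. MCC is the minimum concentration causing a microscopically detectable alteration of cell morphology.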

In series [2] the test system is Cytomegalovirus. Put plainly: Antiviral activity against Cytomegalovirus AD169 infected in HEL cells assessed as reduction in virus plaque formation. The format is functional, cell-based. Put shortly: (§3)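 Confluent HEL fibroblast cultures infected with 100 PFU of HCMV and kept with varying compound concentrations. Plaques scored once plaque formation was complete in untreated infected controls.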

Series [3] relates to Cytomegalovirus. Put plainly: Antiviral activity against Cytomegalovirus Davis infected in HEL cells assessed as reduction in virus plaque formation. The format is functional, cell-based. Put shortly:
as §3

In series [4] the test system is CCRF-CEM. Put plainly: Anti-proliferative activity against human CEM cells measured after 72 hrs by coulter counter method. The format is ADME, cell-based. The gist of the method:
(§4)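 Cells at 300,000–500,000 cells/mL, combined 1:1 by volume with compound dilutions, incubated at 37 °C: L1210 for two days, CEM for three days, HeLa for four days. Cells counted by Coulter counter.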

Series [5] has as its system HEL. In words: Cytotoxicity against HEL cells infected with Cytomegalovirus assessed as growth inhibition. The format is cell-based. The conditions noted are these: human.
Series [6] relates to Human alphaherpesvirus 3. Put plainly: Antiviral activity against thymidine kinase expressing Varicella-Zoster virus OKA infected in HEL cells assessed as reduction in virus plaque formation. The format is functional, cell-based, strain Oka vaccine. The gist of the method:
(§5)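 Confluent HEL fibroblast cultures were infected with VZV at an input of 100 PFU and incubated with varying compound concentrations. Plaques were counted once plaque formation was complete in untreated infected controls.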

Series [7] in a line: (§6) Cytotoxicity against HEL cells infected with Varicella-Zoster virus assessed as alteration in cell morphology by microscopic method. The conditions noted are these: human, HEL cells infected with Varicella-Zoster virus. The format is cell-based. The gist of the method: as §2
Series [8] relates to L1210. Put plainly: Anti-proliferative activity against mouse L1210 cells measured after 48 hrs by coulter counter method. The format is ADME, cell-based. The conditions noted are these: Mus musculus, L1210, 48 h. The gist of the method: as §4
The nature of series [9]: (§7) Cytotoxicity against HEL cells infected with Varicella-Zoster virus assessed as growth inhibition. The format is cell-based. The conditions noted are these: human, HEL cells infected with Varicella-Zoster virus.
For series [10], the system named is HeLa. In words: Anti-proliferative activity against human HeLa cells measured after 4 days by coulter counter method. Format: ADME, cell-based. Put shortly:
as §4

Series [11] concerns HMEC-1. In words: Anti-proliferative activity against HMEC1 cells by coulter counter method. Format: ADME, cell-based, Homo sapiens. Put shortly: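 HMEC-1 cells at 300,000–500,000 cells/mL, mixed 1:1 by volume with serial dilutions of test compound, incubated at 37 °C. Cell number counted by Coulter counter.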
For series [12], the system named is Human alphaherpesvirus 3. In words: Antiviral activity against thymidine kinase deficient Varicella-Zoster virus 07-1 infected in HEL cells assessed as reduction in virus plaque formation. Format: functional, cell-based. Put shortly: as §5
Series [13] deals with Human alphaherpesvirus 3. Put plainly: Potency index, ratio of acyclovir EC50 to compound EC50 for thymidine kinase deficient Varicella-Zoster virus 07-1 infected in HEL cells assessed as reduction in virus plaque formation. Format: functional.
In series [14] the test system is HEL. The series is described as §7. Format: cell-based. The conditions noted are these: human, hel.
In series [15] the test system is Human alphaherpesvirus 1. In words: Antiviral activity against Herpes simplex virus 1 KOS infected in HEL cells assessed as reduction in virus-induced cytopathogenicity. Format: functional, cell-based. The conditions noted are these: Human alphaherpesvirus 1, KOS. Put shortly:
(§8)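 Confluent HEL fibroblast monolayers were infected with 100 CCID50 of virus and incubated with varying concentrations of compound. Cytopathicity was scored once it was complete in untreated infected controls.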
On the technique in general: Damage to the host cells serves as the signal in cytopathic effect assays.

In series [16] the test system is Human alphaherpesvirus 2. In words: Antiviral activity against Herpes simplex virus 2 G infected in HEL cells assessed as reduction in virus-induced cytopathogenicity. Format: functional, cell-based. The conditions noted are these: Human alphaherpesvirus 2, strain G.
The nature of series [17]: Cytotoxicity against virus infected HEL cells assessed as alteration in cell morphology by microscopic method. Format: cell-based. The conditions noted are these: human. Put shortly:
as §2

Series [18] relates to Human alphaherpesvirus 1. In words: Antiviral activity against thymidine kinase-deficient acyclovir-resistant Herpes simplex virus 1 KOS infected in HEL cells assessed as reduction in virus-induced cytopathogenicity. Format: functional, cell-based. The conditions noted are these: Human alphaherpesvirus 1, KOS. The gist of the method: as §8
For series [19], the system named is Human adenovirus 2. In words: Antiviral activity against Human adenovirus 2 infected in HEL cells assessed as reduction in virus-induced cytopathogenicity. The format is functional, cell-based. The conditions noted are these: Human mastadenovirus C. The gist of the method: as §8
Series [20] has as its system HEL. The description is as §1. The format is cell-based. The conditions noted are these: human, hel. Put shortly:
as §2

For series [21], the system named is HEL. The series is described as §6. The format is cell-based. The conditions noted are these: human, hel. Put shortly:
as §2

The mark [22] stands for this setting: Human alphaherpesvirus 3, 07-1, HEL.
Where [23] appears, read: Human betaherpesvirus 5, AD169, HEL.
Setting [24] is: Human betaherpesvirus 5, Davis, HEL.
The mark [25] stands for this setting: Human alphaherpesvirus 3, strain Oka vaccine, HEL.

Turning to `CCOP(=O)(OCC)C1CC(Cn2c(=O)n(Cc3ccccc3)c(=O)c3ccccc32)ON1Cc1ccccc1` (mixture of isomers; cis), the MCC in series [1] and in series [7] was 100 µM in each case. In addition, the EC50 in series [2] is at least 3 µM; in series [3] it was 6.5 µM; in [6], 7.3 µM; in series [12] (setting [22]), 13.2 µM. For the same compound, the IC50 is 10 µM in series [4] (Homo sapiens, CCRF-CEM, 72 h); 18 µM in series [8]; 33 µM in series [10] (hela); 28 µM in series [11] (Homo sapiens, HMEC-1). Further, the CC50 in series [5] and in [9] was 9 µM each time.

For the compound `CCOP(=O)(OCC)C1CC(Cn2c(=O)n(Cc3ccccc3F)c(=O)c3ccccc32)ON1Cc1ccccc1` (centres undefined), the MCC in series [1] and in series [7] was 100 µM each time. In addition, the EC50 in series [2] (setting [23]) is 8.94 µM; in [3] (setting [24]), at least 6.5 µM; in [6] (setting [25]), 4.7 µM; in series [12] (setting [22]), 5.1 µM. The IC50 in [4] (Homo sapiens, CCRF-CEM, 72 h) was determined as 20 µM; in series [8], 17 µM; in series [10] (Homo sapiens, HeLa, 96 h), 17 µM; in [11] (Homo sapiens, HMEC-1), 23 µM. The “Ratio EC50” value in [13] is reported as 10 - 14. The CC50 in [5] and in series [14] was 11.8 µM throughout.

As for `CCOP(=O)(OCC)[C@@H]1C[C@@H](Cn2c(=O)n(C(=O)c3ccc(F)cc3)c(=O)c3ccccc32)ON1C` (relative stereo), the EC50 was 39 µM in series [15]; over 20 µM in [2] (setting [23]); 12 µM in series [16]; over 20 µM in series [3] (setting [24]); 6.9 µM in series [6] (setting [25]); 9 µM in series [18]. Also, the EC50 is 17.5 µM in series [19] and 10.7 µM in [12] (setting [22]). Besides, the figures for the MCC in series [1], in series [17] and in series [7] were 100 µM, at least 100 µM and at least 100 µM, respectively. Further, in [8], the IC50 was over 250 µM. For the same compound, the CC50 in series [14] came out at 14.7 µM.

For `Nc1ccn(C[C@@H](CO)OCP(=O)(O)O)c(=O)n1` [CIDOFOVIR], the EC50 came out at 2 µM in series [15]; 1.44 µM in series [2] (setting [23]); 2 µM in series [16]; 0.81 µM in [3] (setting [24]); 3.8 µM in [18]; 10 µM in [19]. Moreover, the MCC is over 300 µM in series [1] and over 250 µM in [17]. Further, the CC50 in [5] was over 300 µM.

With `CCOP(=O)(OCC)C1CC(Cn2c(=O)n(Cc3ccc(F)cc3)c(=O)c3ccccc32)ON1Cc1ccccc1` (mixture of isomers; trans), the MCC in series [20] and in series [21] was 100 µM each time. Also, the EC50 in [2] is at least 6.5 µM; in [3], 8.94 µM; in [6], 3 µM; in [12] it was 3.6 µM. In addition, the IC50 came to 13 µM in [4] (ccrf-cem), 18 µM in [10] (hela) and 26 µM in series [11] (hmec-1). Further, the “Ratio EC50” value in [13] is 10 - 14. Further, the CC50 in [5] and in [14] was 6.6 µM throughout.
